According to ChEMBL document CHEMBL4184148 (Bioorg Med Chem Lett, 2017):

Legend:
[1] = tested on: Tyrosine-protein kinase ABL1 (Homo sapiens), P00519 [F317L]; test: Binding affinity to human non-phosphorylated ABL1 F317L mutant (S229 to K512 residues) expressed in HEK293 cells at 1 uM by Kinomescan method relative to control; format: cell-based
[2] = molecular target: Activin receptor type-2B (Homo sapiens) (UniProt Q13705); test: Binding affinity to wild-type human ACVR2B (H169 to D504 residues) expressed in Escherichia coli BL21 at 1 uM by Kinomescan method relative to control
Sequence of Activin receptor type-2B (Homo sapiens) (Q13705 whole entry, the tested form may be a part): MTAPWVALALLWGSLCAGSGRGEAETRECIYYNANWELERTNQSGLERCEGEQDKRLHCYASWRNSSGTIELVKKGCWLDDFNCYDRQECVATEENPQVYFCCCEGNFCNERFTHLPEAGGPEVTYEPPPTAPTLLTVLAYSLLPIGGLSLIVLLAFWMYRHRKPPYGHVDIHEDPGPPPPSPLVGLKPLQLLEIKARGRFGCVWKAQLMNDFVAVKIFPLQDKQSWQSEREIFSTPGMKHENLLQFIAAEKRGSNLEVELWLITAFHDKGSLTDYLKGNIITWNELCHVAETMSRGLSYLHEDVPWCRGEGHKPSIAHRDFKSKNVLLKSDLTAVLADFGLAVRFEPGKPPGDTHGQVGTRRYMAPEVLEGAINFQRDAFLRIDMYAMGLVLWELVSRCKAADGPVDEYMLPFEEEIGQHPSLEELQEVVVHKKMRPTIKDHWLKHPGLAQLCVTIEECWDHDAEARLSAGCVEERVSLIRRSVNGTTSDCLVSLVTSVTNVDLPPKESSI

[3] = molecular target: Atypical kinase COQ8B, mitochondrial (Homo sapiens) (UniProt Q96D53); test: Binding affinity to wild-type human full length ADCK4 (M1 to S544 residues) expressed in Escherichia coli BL21 at 1 uM by Kinomescan method relative to control
[4] = molecular target: ALK tyrosine kinase receptor (Homo sapiens) (UniProt Q9UM73); test: Binding affinity to wild-type human partial length ALK (I1088 to E1409 residues) expressed in HEK293 cells at 1 uM by Kinomescan method relative to control; format: cell-based
[5] = molecular target: 5'-AMP-activated protein kinase catalytic subunit alpha-2 (Homo sapiens) (UniProt P54646); test: Binding affinity to wild-type human partial length AMPK alpha2 (M1 to E306 residues) expressed in Escherichia coli BL21 at 1 uM by Kinomescan method relative to control
Sequence of 5'-AMP-activated protein kinase catalytic subunit alpha-2 (Homo sapiens) (P54646 whole entry, looked up, the tested form may be a part): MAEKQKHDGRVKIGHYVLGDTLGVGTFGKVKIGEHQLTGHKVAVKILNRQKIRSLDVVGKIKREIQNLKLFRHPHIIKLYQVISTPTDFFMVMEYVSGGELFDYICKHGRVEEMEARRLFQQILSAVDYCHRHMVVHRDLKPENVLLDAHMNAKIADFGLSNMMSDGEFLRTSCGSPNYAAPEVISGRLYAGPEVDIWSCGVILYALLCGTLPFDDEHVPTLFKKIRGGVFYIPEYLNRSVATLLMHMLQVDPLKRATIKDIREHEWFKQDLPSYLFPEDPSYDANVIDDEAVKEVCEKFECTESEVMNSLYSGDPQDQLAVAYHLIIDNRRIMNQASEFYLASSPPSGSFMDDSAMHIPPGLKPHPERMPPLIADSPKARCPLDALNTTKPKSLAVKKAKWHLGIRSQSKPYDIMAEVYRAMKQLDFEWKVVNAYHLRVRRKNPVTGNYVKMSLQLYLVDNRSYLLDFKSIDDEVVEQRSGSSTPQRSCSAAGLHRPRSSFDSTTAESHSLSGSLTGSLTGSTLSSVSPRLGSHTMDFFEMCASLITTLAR
Method in brief: (§1)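 Kinome-wide competition binding panel run by an outside provider, with each compound tested at a single concentration. Activity is read against the kinase panel.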

[6] = molecular target: Dual specificity protein kinase CLK3 (Homo sapiens) (UniProt P49761); test: Binding affinity to wild-type human full length CLK3 (M1 to R490 residues) expressed in Escherichia coli BL21 at 1 uM by Kinomescan method relative to control
Method in brief: (§2)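 Run as one kinome-wide competition binding panel with each compound at a single fixed concentration. Results were plotted as a kinome-wide selectivity map.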

[7] = molecular target: Casein kinase I isoform alpha-like (Homo sapiens) (UniProt Q8N752); test: Binding affinity to wild-type human full length CSNK1A1L (M1 to N337 residues) expressed in Escherichia coli BL21 at 1 uM by Kinomescan method relative to control; method in brief: as §2
Sequence of Casein kinase I isoform alpha-like (Homo sapiens) (Q8N752 whole entry, the tested form may be a part, canonical isoform): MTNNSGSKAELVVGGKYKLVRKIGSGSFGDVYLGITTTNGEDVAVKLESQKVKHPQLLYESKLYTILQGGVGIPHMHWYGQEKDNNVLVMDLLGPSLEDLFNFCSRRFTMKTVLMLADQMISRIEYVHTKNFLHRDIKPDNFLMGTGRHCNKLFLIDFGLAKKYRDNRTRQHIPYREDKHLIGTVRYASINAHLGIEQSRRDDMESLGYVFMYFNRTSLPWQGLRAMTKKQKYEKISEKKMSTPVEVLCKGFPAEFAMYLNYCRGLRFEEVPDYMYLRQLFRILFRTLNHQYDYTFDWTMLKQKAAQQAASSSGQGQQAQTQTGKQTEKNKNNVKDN

[8] = molecular target: Serine/threonine-protein kinase DCLK1 (Homo sapiens) (UniProt O15075); test: Binding affinity to wild-type human partial length DCAMKL1 (L270 to A662 residues) expressed in HEK293 cells at 1 uM by Kinomescan method relative to control; format: cell-based
[9] = molecular target: Dual specificity tyrosine-phosphorylation-regulated kinase 2 (Homo sapiens) (UniProt Q92630); test: Binding affinity to wild-type human full length DYRK2 (M1 to S528 residues) expressed in HEK293 cells at 1 uM by Kinomescan method relative to control; format: cell-based; method in brief: as §2
Sequence of Dual specificity tyrosine-phosphorylation-regulated kinase 2 (Homo sapiens) (Q92630 whole entry, the tested form may be a part): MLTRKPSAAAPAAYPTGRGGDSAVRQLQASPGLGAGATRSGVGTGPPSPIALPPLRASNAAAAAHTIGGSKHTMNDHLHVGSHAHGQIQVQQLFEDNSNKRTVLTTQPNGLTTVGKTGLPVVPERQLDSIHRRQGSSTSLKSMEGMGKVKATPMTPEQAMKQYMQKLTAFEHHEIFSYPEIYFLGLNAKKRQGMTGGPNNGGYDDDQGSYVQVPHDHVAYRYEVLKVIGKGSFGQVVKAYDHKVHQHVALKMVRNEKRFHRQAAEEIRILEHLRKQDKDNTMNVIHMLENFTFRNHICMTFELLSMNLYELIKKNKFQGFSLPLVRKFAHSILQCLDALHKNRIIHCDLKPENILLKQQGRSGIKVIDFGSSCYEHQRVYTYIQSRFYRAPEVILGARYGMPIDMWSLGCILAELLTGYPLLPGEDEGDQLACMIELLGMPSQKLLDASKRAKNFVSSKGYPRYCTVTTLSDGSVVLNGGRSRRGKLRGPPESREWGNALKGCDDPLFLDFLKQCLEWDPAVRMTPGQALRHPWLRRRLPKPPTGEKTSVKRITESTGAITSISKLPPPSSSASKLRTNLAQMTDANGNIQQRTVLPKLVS

[10] = tested on: Epidermal growth factor receptor (Homo sapiens), P00533 [UNDEFINED MUTATION]; test: Binding affinity to human partial length EGFR L747-E749del/A750P mutant expressed in Escherichia coli BL21 at 1 uM by Kinomescan method relative to control
[11] = molecular target: Ephrin type-A receptor 1 (Homo sapiens) (UniProt P21709); test: Binding affinity to wild-type human partial length EPHA1 (V588 to I913 residues) expressed in Escherichia coli BL21 at 1 uM by Kinomescan method relative to control
[12] = tested on: eIF-2-alpha kinase GCN2 (Homo sapiens), Q9P2K8 [S808G]; test: Binding affinity to wild-type human partial length GCN2 kinase domain 2 (R585 to T1018 residues) S808G mutant expressed in Escherichia coli BL21 at 1 uM by Kinomescan method relative to control
Sequence of eIF-2-alpha kinase GCN2 (Homo sapiens), Q9P2K8 [S808G] (Q9P2K8 whole entry S808G, the tested form may be a part): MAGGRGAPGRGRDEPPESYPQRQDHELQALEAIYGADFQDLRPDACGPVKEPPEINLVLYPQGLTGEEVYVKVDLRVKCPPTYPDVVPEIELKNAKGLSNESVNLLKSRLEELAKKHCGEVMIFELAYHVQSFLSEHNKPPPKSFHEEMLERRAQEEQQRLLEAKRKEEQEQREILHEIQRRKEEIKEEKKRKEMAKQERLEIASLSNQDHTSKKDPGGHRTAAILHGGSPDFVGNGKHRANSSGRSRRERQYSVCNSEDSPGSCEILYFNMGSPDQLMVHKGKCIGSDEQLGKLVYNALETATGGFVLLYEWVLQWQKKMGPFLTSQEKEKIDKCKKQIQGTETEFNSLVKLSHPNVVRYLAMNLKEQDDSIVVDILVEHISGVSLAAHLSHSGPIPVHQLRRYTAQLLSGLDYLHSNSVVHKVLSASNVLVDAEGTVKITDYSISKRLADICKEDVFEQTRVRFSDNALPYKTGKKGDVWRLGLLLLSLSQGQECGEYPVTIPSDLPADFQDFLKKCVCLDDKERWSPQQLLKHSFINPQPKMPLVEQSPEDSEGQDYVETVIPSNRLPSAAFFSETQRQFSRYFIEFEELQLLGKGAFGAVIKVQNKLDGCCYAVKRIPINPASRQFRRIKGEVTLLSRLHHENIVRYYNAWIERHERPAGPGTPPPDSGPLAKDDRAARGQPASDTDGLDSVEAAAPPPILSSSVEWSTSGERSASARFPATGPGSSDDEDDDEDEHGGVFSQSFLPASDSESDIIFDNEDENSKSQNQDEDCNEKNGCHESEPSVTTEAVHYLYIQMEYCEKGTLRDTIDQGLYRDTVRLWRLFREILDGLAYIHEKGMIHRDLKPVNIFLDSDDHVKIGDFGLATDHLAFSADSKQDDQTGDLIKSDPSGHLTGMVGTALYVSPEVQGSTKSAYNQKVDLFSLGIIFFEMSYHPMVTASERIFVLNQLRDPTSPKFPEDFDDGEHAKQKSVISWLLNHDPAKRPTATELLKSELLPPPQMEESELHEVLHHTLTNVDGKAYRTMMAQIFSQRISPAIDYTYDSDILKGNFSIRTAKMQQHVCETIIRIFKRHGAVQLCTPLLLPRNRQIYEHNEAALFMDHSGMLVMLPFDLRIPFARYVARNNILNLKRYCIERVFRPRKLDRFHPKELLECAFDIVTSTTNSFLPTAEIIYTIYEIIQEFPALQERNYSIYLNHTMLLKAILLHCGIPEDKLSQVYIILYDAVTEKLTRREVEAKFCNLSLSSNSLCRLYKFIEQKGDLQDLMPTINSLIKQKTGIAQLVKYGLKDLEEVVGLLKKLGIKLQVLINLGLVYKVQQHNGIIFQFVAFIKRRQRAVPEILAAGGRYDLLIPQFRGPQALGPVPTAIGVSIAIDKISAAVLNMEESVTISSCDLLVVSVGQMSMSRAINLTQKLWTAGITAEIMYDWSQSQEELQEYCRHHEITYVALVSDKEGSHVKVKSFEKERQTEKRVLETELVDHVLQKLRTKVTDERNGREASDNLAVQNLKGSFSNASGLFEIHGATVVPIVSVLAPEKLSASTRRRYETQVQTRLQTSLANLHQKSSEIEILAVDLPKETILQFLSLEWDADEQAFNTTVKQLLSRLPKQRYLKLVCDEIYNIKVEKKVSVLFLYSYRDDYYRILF

[13] = molecular target: Hormonally up-regulated neu tumor-associated kinase (Homo sapiens) (UniProt P57058); test: Binding affinity to wild-type human partial length HUNK (A31 to K354 residues) expressed in Escherichia coli BL21 at 1 uM by Kinomescan method relative to control
[14] = molecular target: Insulin-like growth factor 1 receptor (Homo sapiens) (UniProt P08069); test: Binding affinity to wild-type human partial length IGF1R (L972 to D1294 residues) expressed in Escherichia coli BL21 at 1 uM by Kinomescan method relative to control
[15] = molecular target: Insulin receptor-related protein (Homo sapiens) (UniProt P14616); test: Binding affinity to wild-type human partial length INSRR (R950 to E1278 residues) expressed in Escherichia coli BL21 at 1 uM by Kinomescan method relative to control
[16] = molecular target: Serine/threonine-protein kinase STK11 (Homo sapiens) (UniProt Q15831); test: Binding affinity to wild-type human full length LKB1 (M1 to Q433 residues) expressed in Escherichia coli BL21 at 1 uM by Kinomescan method relative to control; method in brief: as §2
[17] = molecular target: MAP kinase-activated protein kinase 2 (Homo sapiens) (UniProt P49137); test: Binding affinity to wild-type human partial length MAPKAPK2 (V48 to D345 residues) expressed in Escherichia coli BL21 at 1 uM by Kinomescan method relative to control
[18] = molecular target: Serine/threonine-protein kinase 38-like (Homo sapiens) (UniProt Q9Y2H1); test: Binding affinity to wild-type human partial length NDR2 (N34 to E447 residues) expressed in Escherichia coli BL21 at 1 uM by Kinomescan method relative to control
Sequence of Serine/threonine-protein kinase 38-like (Homo sapiens) (Q9Y2H1 2-464 limits assumed): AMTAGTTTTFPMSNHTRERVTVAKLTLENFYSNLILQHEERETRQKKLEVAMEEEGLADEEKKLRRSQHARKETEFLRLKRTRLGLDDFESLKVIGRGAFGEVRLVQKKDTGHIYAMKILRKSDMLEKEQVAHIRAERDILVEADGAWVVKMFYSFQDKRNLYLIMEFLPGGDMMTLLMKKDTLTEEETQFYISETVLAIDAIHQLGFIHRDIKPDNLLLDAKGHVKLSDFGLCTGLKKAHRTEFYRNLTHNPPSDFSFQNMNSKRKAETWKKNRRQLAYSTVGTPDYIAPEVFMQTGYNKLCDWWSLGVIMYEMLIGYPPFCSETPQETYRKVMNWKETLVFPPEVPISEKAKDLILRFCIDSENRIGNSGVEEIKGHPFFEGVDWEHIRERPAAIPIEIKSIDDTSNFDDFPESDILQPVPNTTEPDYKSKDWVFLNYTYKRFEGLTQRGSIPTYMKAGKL

[19] = molecular target: Serine/threonine-protein kinase Nek4 (Homo sapiens) (UniProt P51957); test: Binding affinity to wild-type human full length NEK4 (M1 to F841 residues) expressed in HEK293 cells at 1 uM by Kinomescan method relative to control; format: cell-based; method in brief: as §1
[20] = molecular target: Serine/threonine-protein kinase Nek5 (Homo sapiens) (UniProt Q6P3R8); test: Binding affinity to wild-type human partial length NEK5 (M1 to M279 residues) expressed in Escherichia coli BL21 at 1 uM by Kinomescan method relative to control
Sequence of Serine/threonine-protein kinase Nek5 (Homo sapiens) (Q6P3R8 whole entry, the tested form may be a part): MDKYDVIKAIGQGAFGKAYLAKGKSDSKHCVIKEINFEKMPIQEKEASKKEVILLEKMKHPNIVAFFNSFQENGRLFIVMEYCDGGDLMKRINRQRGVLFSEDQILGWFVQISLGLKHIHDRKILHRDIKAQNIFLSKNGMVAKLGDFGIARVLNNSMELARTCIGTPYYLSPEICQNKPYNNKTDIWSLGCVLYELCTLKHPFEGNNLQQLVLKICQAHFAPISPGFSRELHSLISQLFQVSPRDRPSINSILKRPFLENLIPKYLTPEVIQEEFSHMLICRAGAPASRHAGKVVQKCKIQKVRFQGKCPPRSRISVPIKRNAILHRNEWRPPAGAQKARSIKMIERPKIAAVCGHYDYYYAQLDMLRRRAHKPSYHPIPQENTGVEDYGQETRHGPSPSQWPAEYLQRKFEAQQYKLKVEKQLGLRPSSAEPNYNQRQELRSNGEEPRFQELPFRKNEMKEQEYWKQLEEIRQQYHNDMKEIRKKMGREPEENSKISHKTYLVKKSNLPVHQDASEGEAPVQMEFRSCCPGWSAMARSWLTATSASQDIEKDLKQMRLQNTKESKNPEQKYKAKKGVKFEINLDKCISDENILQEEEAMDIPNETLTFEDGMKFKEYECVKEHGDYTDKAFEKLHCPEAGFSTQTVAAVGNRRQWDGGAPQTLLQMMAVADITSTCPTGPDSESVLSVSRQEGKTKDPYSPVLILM

[21] = molecular target: Serine/threonine-protein kinase NLK (Homo sapiens) (UniProt Q9UBE8); test: Binding affinity to wild-type human full length NLK (M13 to E527 residues) expressed in Escherichia coli BL21 at 1 uM by Kinomescan method relative to control; method in brief: as §1
[22] = tested on: Phosphatidylinositol 4,5-bisphosphate 3-kinase catalytic subunit alpha isoform (Homo sapiens), P42336 [H1047L]; test: Binding affinity to human partial length PIK3CA H1047L mutant (R108 to N1068 residues) expressed in HEK293 cells at 1 uM by Kinomescan method relative to control; format: cell-based
[23] = molecular target: Proto-oncogene tyrosine-protein kinase receptor Ret (Homo sapiens) (UniProt P07949); test: Binding affinity to wild-type human partial length RET (E713 to D1014 residues) expressed in Escherichia coli BL21 at 1 uM by Kinomescan method relative to control
[24] = molecular target: Serine/threonine-protein kinase RIO1 (Homo sapiens) (UniProt Q9BRS2); test: Binding affinity to wild-type human full length RIOK1 (M1 to K568 residues) expressed in Escherichia coli BL21 at 1 uM by Kinomescan method relative to control
[25] = molecular target: Serine/threonine-protein kinase 25 (Homo sapiens) (UniProt O00506); test: Binding affinity to wild-type human partial length YSK1 (V14 to H295 residues) expressed in Escherichia coli BL21 at 1 uM by Kinomescan method relative to control

SMILES | Activity [1] [%] | Activity [2] [%] | Activity [3] [%] | Activity [4] [%] | Activity [5] [%] | Activity [6] [%] | Activity [7] [%] | Activity [8] [%] | Activity [9] [%] | Activity [10] [%] | Activity [11] [%] | Activity [12] [%] | Activity [13] [%] | Activity [14] [%] | Activity [15] [%] | Activity [16] [%] | Activity [17] [%] | Activity [18] [%] | Activity [19] [%] | Activity [20] [%] | also measured
C=CC(=O)Nc1ccc(C(=O)Nc2ccc(Nc3ncc4c(n3)N(C)c3ccc(C)cc3C(=O)N4C)cc2)cc1 | 90 | 100 | 100 | 100 | 88 | 89 | 95 | 78 | 92 | 76 | 97 | 100 | 100 | 100 | 100 | 93 | 98 | 97 | 86 | 100 | Activity [21]: 81%; Activity [22]: 63%; Activity [23]: 86%; Activity [24]: 84%; Activity [25]: 87%
CCC(=O)Nc1ccc(C(=O)Nc2ccc(Nc3ncc4c(n3)N(C)c3ccc(C)cc3C(=O)N4C)cc2)cc1 | 72 | 100 | 100 | 83 | 100 | 91 | 97 | 72 | 100 | 48 | 100 | 94 | 91 | 84 | 100 | 94 | 100 | 79 | 76 | 86 | Activity [21]: 100%; Activity [22]: 70%; Activity [23]: 88%; Activity [24]: 68%; Activity [25]: 100%
